Laboratory results reported in ChEMBL document CHEMBL4732136, “Synthesis, Tumor Specificity, and Photosensitizing Efficacy of Erlotinib-Conjugated Chlorins and Bacteriochlorins: Identification of a Highly Effective Candidate for Photodynamic Therapy of Cancer” (J Med Chem, 2021).

Tests used:
[1] = Drug uptake in tumor of SCID mouse xenografted with FaDu cells assessed as drug accumulation by measuring fold increase to that of liver at 0.47 micromol/kg, iv pretreated with compound followed by light irradiation at a dose of 135 J/cm2 and 75 mW/cm2 and measured after 24 hrs by IVIS analysis; type: ADME, organism-based, Neoplasm; details: in vivo, dose 0.47 µmol/kg
Summary of the method: (§1)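 Female SCID mice bearing FaDu tumors 4–5 mm in diameter, 3 per group. PS in 1% Tween80/5% dextrose given iv at 0.47, 0.25 or 0.125 μmol/kg. IVIS whole-body fluorescence imaged at several time points; average radiant efficiency measured in tumor, liver and skin.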

[2] = Drug uptake in human CFSE-stained HN-121 cells assessed as increase in drug retention at 1.6 uM in medium with 10% FBS followed by 48 hrs chase period by inverted fluorescence microscopic analysis; type: ADME, cell-based; details: hn-121, 48 h
[3] = Drug uptake in tumor of SCID mouse xenografted with human UMUC3 cells at 0.47 micromol/kg, iv pretreated with compound followed by light irradiation at a dose of 135 J/cm2 and 75 mW/cm2 measured after 24 hrs by IVIS analysis; type: ADME, organism-based, Neoplasm; details: in vivo, dose 0.47 µmol/kg
Summary of the method: (§2)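 Female SCID mice with UMUC3 flank/shoulder tumors, 3 per group. PS in 1% Tween80/5% dextrose given iv at 0.47, 0.25 or 0.125 μmol/kg. Whole-body fluorescence imaging by IVIS at several times after injection; average radiant efficiency measured in tumor, liver and skin.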

[4] = Drug uptake in tumor of SCID mouse xenografted with human UMUC3 cells assessed as drug accumulation by measuring fold decrease to that of liver at 0.47 micromol/kg, iv followed by light irradiation at 665 nm at a dose of 135 J/cm2 and 75 mW/cm2 and measured after 24 hrs by IVIS analysis; type: ADME, organism-based, Neoplasm; details: in vivo; summary of the method: as §2
UMUC3 [5] = assay: Photosensitizing activity in human UMUC3 cells assessed as reduction in cell viability pretreated with compound for 24 hrs followed by light irradiation at 1 J/cm2 and measured after 48 hrs by MTT assay; type: functional, cell-based; details: UMUC3, light or radiation study
Summary of the method: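 Cells plated 0.01x10⁶ to 0.05x10⁶ cells/ml and allowed to adhere 24 h before photosensitizer was added, top dose 1600 nM with 2-fold serial dilutions. Plates received no light (0 J/cm²) or 1 J/cm² at 565 mW, 15 cm spot. After 48 h, MTT added for 3 h, formazan solubilized in DMSO and read at 570 nm; IC₅₀ fitted from dose-response.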

[6] = Drug uptake in human HN-143 cells assessed as increase in drug retention retention at 3 uM in medium with 10% FBS incubated for 5 hrs followed by 40 hrs chase period by inverted fluorescence microscopic analysis; type: ADME, cell-based; details: hn-143, 5 h
Summary of the method: (§3)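 Five-day co-cultures of HN-143 tumor epithelial cells and HN-166 tumor fibroblasts, both primary head & neck tumor cultures grown on collagen-1 under selective media. PS in 10% FBS medium for 5 h, then 40 h chase without PS. Phase-contrast and fluorescence images taken at 100X with 500 ms exposure; signal normalized to recording time and cell number.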

FaDu [7] = assay: Photodynamic antitumor activity against human FaDu cels xenografted in SCID mouse assessed as cure rate at 0.47 micromol/kg, iv pretreated with compound followed by light irradiation at a dose of 135 J/cm2 and 75 mW/cm2 and measured after 60 days post dose relative to control; type: functional; details: dose 0.47 µmol/kg; time 60 day
Summary of the method: (§4)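 FaDu-bearing female SCID mice (5 per group per experiment) given iv PS at 0.47, 0.25 or 0.125 μmol/kg in Tween80/dextrose. Tumors irradiated 24 h post-injection at 665 nm, 135 J/cm², 75 mW/cm². Tumor growth measured daily for 60 days, with euthanasia above 400 mm³. Cure taken as tumor-free at day 60; survival analysed by log-rank test.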

[8] = Drug uptake in human FaDu clone 49 cells assessed as increase in drug retention at 1.6 uM in RPMI medium with 10% FBS followed by 48 hrs chase period by inverted fluorescence microscopic analysis
FaDu [9] = assay: Photosensitizing activity in human FaDu cells assessed as reduction in cell viability pretreated with compound for 24 hrs followed by light irradiation at 1 J/cm2 and measured after 48 hrs by MTT assay; type: functional, cell-based; details: light or radiation study
Summary of the method: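 Cells seeded at 0.01–0.05 x 10⁶ cells/ml; PS added 24 h after plating, top dose 1600 nM with 2-fold serial dilutions. Plates given 0 or 1 J/cm² light. MTT added 48 h later, formazan dissolved in DMSO, absorbance at 570 nm; IC50 from curve fitting.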

[10] = Drug uptake in human HN-166 cells assessed as increase in drug retention retention at 3 uM in medium with 10% FBS incubated for 5 hrs followed by 40 hrs chase period by inverted fluorescence microscopic analysis; type: ADME, cell-based; details: hn-166, 5 h; summary of the method: as §3
UMUC3 [11] = assay: Photodynamic antitumor activity against human UMUC3 cels xenografted in SCID mouse assessed as cure rate at 0.47 micromol/kg, iv pretreated with compound followed by light irradiation at a dose of 135 J/cm2 and 75 mW/cm2 and measured after 60 days post dose relative to control; type: functional; details: dose 0.47 µmol/kg; time 60 day
Summary of the method: (§5)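 UMUC3-bearing female SCID mice given iv PS in 1% Tween80/5% dextrose. Mice restrained and tumors irradiated at 665 nm, 135 J/cm² over 30 min at 75 mW/cm², at the time of maximal tumor uptake. Tumor regrowth measured daily for 60 days; mice euthanized above 400 mm³. Cure plotted as survival curves and compared by log-rank (Mantel-Cox) test.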

[12] = Drug uptake in tumor of SCID mouse xenografted with FaDu cells at 0.47 micromol/kg, iv pretreated with compound followed by light irradiation at a dose of 135 J/cm2 and 75 mW/cm2 and measured at 6 hrs by IVIS analysis; type: ADME, organism-based, Neoplasm; details: in vivo, dose 0.47 µmol/kg; summary of the method: as §1
[13] = Drug uptake in liver of SCID mouse xenografted with human UMUC3 cells at 0.47 micromol/kg, iv pretreated with compound followed by light irradiation at a dose of 135 J/cm2 and 75 mW/cm2 measured at 24 hrs by IVIS analysis; type: ADME, organism-based; details: in vivo, dose 0.47 µmol/kg; summary of the method: as §2
[14] = Drug uptake in skin of SCID mouse xenografted with human UMUC3 cells at 0.47 micromol/kg, iv pretreated with compound followed by light irradiation at a dose of 135 J/cm2 and 75 mW/cm2 measured at 24 hrs by IVIS analysis; type: ADME, organism-based, Skin of body; details: in vivo, dose 0.47 µmol/kg; summary of the method: as §2
[15] = Drug uptake in skin of SCID mouse xenografted with FaDu cells at 0.47 micromol/kg, iv pretreated with compound followed by light irradiation at a dose of 135 J/cm2 and 75 mW/cm2 and measured at 24 hrs by IVIS analysis; type: ADME, organism-based, Skin of body; details: in vivo, dose 0.47 µmol/kg; summary of the method: as §1
FaDu [16] = assay: Photodynamic antitumor activity against human FaDu cells xenografted in SCID mouse assessed as cure rate at 0.47 micromol/kg, iv pretreated with compound followed by light irradiation at a dose of 135 J/cm2 and 75 mW/cm2 measured at 24 hrs relative to control; type: functional; details: dose 0.47 µmol/kg; summary of the method: as §4
[17] = Drug uptake in tumor of SCID mouse xenografted with FaDu cells assessed as fold increase at 0.47 micromol/kg, iv pretreated with compound followed by light irradiation at a dose of 135 J/cm2 and 75 mW/cm2 and measured at 24 hrs by IVIS analysis; type: ADME, organism-based, Neoplasm; details: in vivo, dose 0.47 µmol/kg; summary of the method: as §1
[18] = Drug uptake in liver of SCID mouse xenografted with FaDu cells at 0.47 micromol/kg, iv pretreated with compound followed by light irradiation at a dose of 135 J/cm2 and 75 mW/cm2 and measured at 24 hrs by IVIS analysis; type: ADME, organism-based; details: in vivo, dose 0.47 µmol/kg; summary of the method: as §1
FaDu [19] = assay: Photodynamic antitumor activity against human FaDu cels xenografted in SCID mouse assessed as cure rate at 0.47 micromol/kg, iv pretreated with compound followed by light irradiation at a dose of 135 J/cm2 and 75 mW/cm2 and measured at 24 hrs post dose relative to control; type: functional; details: dose 0.47 µmol/kg; summary of the method: as §4
[20] = Drug uptake in tumor of SCID mouse xenografted with FaDu cells at 0.47 micromol/kg, iv pretreated with compound followed by light irradiation at a dose of 135 J/cm2 and 75 mW/cm2 and measured at 24 hrs by IVIS analysis; type: ADME, organism-based, Neoplasm; details: in vivo, dose 0.47 µmol/kg; summary of the method: as §1
[21] = Drug uptake in human HNT1 cells at 3.2 uM incubated for 30 mins in DMEM media with 10% FBS followed by […] in compound-free medium by inverted fluorescence microscopic analysis; type: ADME, cell-based; details: hnt1, 0.5 h, in the assay text read “in serum-free medium” for “in DMEM media with 10% FBS”
Summary of the method: (§6)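 Confluent HNT1 cultures (passage 116) given 3.2 μM PS for 30 min in serum-free medium, then 5 h in serum-containing medium with PS, then 15 h chase in serum medium without PS. Fluorescence recorded at 100X with varied camera exposures and quantified digitally; pixel signal normalized to time and cell number.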

[22] = Drug uptake in human HNT1 cells at 3.2 uM incubated for 30 mins in serum free medium followed by […] in compound-free medium by inverted fluorescence microscopic analysis; type: ADME, cell-based; details: hnt1, 0.5 h; summary of the method: as §6
UMUC3 [23] = assay: Photodynamic antitumor activity against human UMUC3 cells xenografted in SCID mouse assessed as tumor retention at 0.47 micromol/kg, iv pretreated with compound followed by light irradiation at a dose of 135 J/cm2 and 75 mW/cm2 measured at day 30 post dose relative to control; type: functional; details: dose 0.47 µmol/kg; time 30 day; summary of the method: as §5

SMILES	Drug uptake [2]	Drug uptake [3]	IC50 (UMUC3 [5])	Drug uptake [8]	IC50 (FaDu [9])	Drug uptake [15]	Drug uptake [18]	Activity (FaDu [19])	Drug uptake [20]	other results
CCCCCCOC(C)c1c(C)c2cc3nc(c4c5[nH]c(cc6nc(cc1[nH]2)C(C)=C6CC)c(C)c5C(=O)C4)[C@@H](CCC(=O)NCCCCn1cc(-c2cccc(Nc4ncnc5cc(OCCOC)c(OCCOC)cc45)c2)nn1)[C@@H]3C (stereo not given in full)	Active	Active	20.2 nM	Active	17.6 nM					fold change (FC) [1]: 2; fold change (FC) [4]: 2; Drug uptake [6]: Active; Activity (FaDu [7]): 40%; Drug uptake [10]: Active; Activity (UMUC3 [11]): 20%; Drug uptake [12]: Active
CCC1=C(C)c2cc3[nH]c(cc4nc(c5c6[nH]c(cc1n2)c(C)c6C(=O)C5)[C@@H](CCC(=O)OC)[C@@H]4C)c(C)c3C(C)OCc1ccc(C#Cc2cccc(Nc3ncnc4cc(OCCOC)c(OCCOC)cc34)c2)cc1 (stereo not given in full)	Active	Active	20.9 nM	Active	59.6 nM	Active	Active	66%	Active	Drug uptake [13]: Active; Drug uptake [14]: Active; Activity (FaDu [16]): 66%; fold change (FC) [17]: 2
CCCCCCOC(C)c1c(C)c2cc3nc(c4c5[nH]c(cc6nc(cc1[nH]2)C(C)=C6CC)c(C)c5C(=O)C4)[C@@H](CCC(=O)O)[C@@H]3C (stereo not given in full) [HPPH]		Active	68.4 nM		43.8 nM	Active	Active	30%	Active	Drug uptake [21]: Active; Drug uptake [22]: Active; Activity (UMUC3 [23]): 30%
